ChEMBL document CHEMBL1799931, “Synthesis, evaluation and metabolic studies of radiotracers containing a 4-(4-[18F]-fluorobenzyl)piperidin-1-yl moiety for the PET imaging of NR2B NMDA receptors” (Eur J Med Chem, 2011)
Values belong to the compound of their own block, whether it stands above or below them.

How the values were obtained:
Plasma [1] = assay: Metabolic stability of the compound in rat plasma after 30 mins; type: ADME, cell-free; details: 0.5 h
Method in brief: (§1)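 Rat plasma or liver homogenate (0.450 mL) spiked with ligand at 5-200 mg/L. Samples were deproteinized with acetonitrile immediately or after 30 min at 37 °C, then analysed by HPLC in triplicate injections.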

[2] = molecular target: T1, Glutamate NMDA receptor; GRIN1/GRIN2B (Homo sapiens, UniProt Q05586+Q13224); assay: Displacement of [3H]-Ro-256981 from recombinant NR1/NR2B receptor; type: protein-complex assay
T1 sequence (Q13224 whole entry, other chains not shown): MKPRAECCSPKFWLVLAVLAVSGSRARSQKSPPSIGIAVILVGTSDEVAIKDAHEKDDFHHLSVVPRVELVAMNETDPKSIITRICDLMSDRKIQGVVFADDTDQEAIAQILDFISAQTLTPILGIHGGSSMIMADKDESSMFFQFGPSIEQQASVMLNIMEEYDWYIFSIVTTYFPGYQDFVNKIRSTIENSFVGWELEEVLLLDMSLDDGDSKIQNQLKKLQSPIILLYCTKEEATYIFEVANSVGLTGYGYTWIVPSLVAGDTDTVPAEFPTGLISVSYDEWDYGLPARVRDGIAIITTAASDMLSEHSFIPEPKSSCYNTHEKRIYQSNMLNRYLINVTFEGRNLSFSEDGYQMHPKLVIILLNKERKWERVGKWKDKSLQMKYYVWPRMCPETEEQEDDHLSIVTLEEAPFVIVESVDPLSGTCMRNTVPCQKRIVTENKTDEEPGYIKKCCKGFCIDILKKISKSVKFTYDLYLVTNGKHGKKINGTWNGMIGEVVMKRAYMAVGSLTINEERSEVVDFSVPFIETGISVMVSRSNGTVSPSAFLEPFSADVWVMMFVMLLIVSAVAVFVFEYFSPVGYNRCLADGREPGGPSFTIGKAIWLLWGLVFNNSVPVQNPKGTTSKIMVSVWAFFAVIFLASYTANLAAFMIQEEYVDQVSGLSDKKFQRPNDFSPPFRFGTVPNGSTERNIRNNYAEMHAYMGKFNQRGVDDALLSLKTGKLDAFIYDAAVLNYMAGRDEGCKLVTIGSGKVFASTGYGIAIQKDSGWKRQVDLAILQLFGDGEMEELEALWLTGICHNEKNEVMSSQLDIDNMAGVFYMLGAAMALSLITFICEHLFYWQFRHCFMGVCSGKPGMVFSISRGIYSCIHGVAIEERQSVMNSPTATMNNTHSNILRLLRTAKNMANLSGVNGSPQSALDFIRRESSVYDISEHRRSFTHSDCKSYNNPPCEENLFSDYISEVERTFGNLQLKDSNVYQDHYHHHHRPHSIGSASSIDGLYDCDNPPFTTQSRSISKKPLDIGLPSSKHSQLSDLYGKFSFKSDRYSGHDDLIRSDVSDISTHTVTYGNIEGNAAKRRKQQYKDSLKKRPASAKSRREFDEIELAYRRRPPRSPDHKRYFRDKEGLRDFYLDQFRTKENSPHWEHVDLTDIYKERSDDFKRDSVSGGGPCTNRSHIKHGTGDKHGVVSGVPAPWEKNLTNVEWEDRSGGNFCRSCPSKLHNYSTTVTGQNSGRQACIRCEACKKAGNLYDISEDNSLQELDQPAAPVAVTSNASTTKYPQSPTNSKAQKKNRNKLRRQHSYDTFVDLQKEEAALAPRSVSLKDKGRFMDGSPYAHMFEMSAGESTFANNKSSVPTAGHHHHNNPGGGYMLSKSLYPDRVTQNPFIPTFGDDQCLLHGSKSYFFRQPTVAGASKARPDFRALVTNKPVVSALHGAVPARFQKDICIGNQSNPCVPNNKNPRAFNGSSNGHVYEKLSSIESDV

[3] = molecular target: T1, Glutamate NMDA receptor; GRIN1/GRIN2B; assay: Antagonist activity against NR1a/NR2B receptor transfected in human HEK293 cells assessed as inhibition of NMDA-induced Ca2+ influx; type: functional, cell-based
Liver [4] = assay: Metabolic stability of the compound in rat liver homogenate after 30 mins; type: ADME, tissue-based; details: tissue homogenate, 0.5 h; method in brief: as §1
[5] = molecular target: Glutamate NMDA receptor; GRIN1/GRIN2A (Homo sapiens) (UniProt Q05586+Q12879); assay: Antagonist activity against NR1a/NR2A receptor transfected in human HEK293 cells assessed as inhibition of NMDA-induced Ca2+ influx at 10 uM; type: functional, cell-based
Method in brief: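 HEK293 cells co-transfected 1:1 with NR1-1a plus NR2A-GFP or NR2B-GFP, D-APV (100 µM) after transfection, used at 24 h. Cells loaded with Fura-2/AM 45 min at 37 °C, then held in HBBSS with glycine, pH 7.45, at room temperature under perfusion. NMDA 100 µM for 30 s; ligands applied 60 s before and during.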

Mus musculus = assay: Analgesic activity in po dosed mouse assessed as licking behavior measured after 20 to 25 mins by formalin test; type: functional, organism-based
Plasma [6] = assay: Metabolic stability in Sprague-Dawley rat assessed as unmetabolized parent compound in plasma at 10 mg/kg, iv after 1 hr by MS/MS analysis; type: ADME, organism-based; parameters: dose 10 mg/kg, route intravenous; details: in vivo
Method in brief: (§2)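 Two anesthetized male Sprague-Dawley rats got 10 mg/kg in sterile water by tail vein; two controls got sterile water at 1 mL/kg. Rats were kept awake 1 h, then decapitated. Plasma and urine went to LC-MS/MS, full scans compared with control.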

[7] = Metabolic stability in Sprague-Dawley rat assessed as unmetabolized parent compound in urine at 10 mg/kg, iv after 1 hr by MS/MS analysis; type: ADME, organism-based; parameters: dose 10 mg/kg, route intravenous; details: in vivo; method in brief: as §2
[8] = molecular target: T1, Glutamate NMDA receptor; GRIN1/GRIN2B; assay: Antagonist activity at human NR1a/NR2B receptor expressed in mouse fibroblast LMTK cells assessed as inhibition of Glu/Gly induced Ca2+ influx; type: functional, cell-based
Liver [9] = assay: Biodistribution in Sprague-Dawley rat liver at 3.2 to 18.6 MBq, iv after 120 mins by micro PET analysis; type: ADME, organism-based; details: in vivo, 2 h
Method in brief: (§3)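 Male Sprague-Dawley rats (235-310 g) under isoflurane got 18F radiotracer (3.2-18.6 MBq) by tail-vein catheter, n = 3. Dynamic microPET scan for 120 min, then ex vivo tissue counting at 120 min post-injection. Values are %ID/g ± SEM.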

Kidney = assay: Biodistribution in Sprague-Dawley rat kidney at 3.2 to 18.6 MBq, iv after 120 mins by micro PET analysis; type: ADME, organism-based; details: in vivo, 2 h; method in brief: as §3
Muscle tissue = assay: Biodistribution in Sprague-Dawley rat muscle at 3.2 to 18.6 MBq, iv after 120 mins by micro PET analysis; type: ADME, organism-based; details: in vivo, 2 h; method in brief: as §3
Brain = assay: Biodistribution in Sprague-Dawley rat brain at 3.2 to 18.6 MBq, iv after 120 mins by micro PET analysis; type: ADME, organism-based; details: in vivo, 2 h; method in brief: as §3
Lung = assay: Biodistribution in Sprague-Dawley rat lung at 3.2 to 18.6 MBq, iv after 120 mins by micro PET analysis; type: ADME, organism-based; details: in vivo, 2 h; method in brief: as §3
Rattus norvegicus [10] = assay: Biodistribution in Sprague-Dawley rat bladder at 3.2 to 18.6 MBq, iv after 120 mins by micro PET analysis; type: ADME, organism-based, Urinary bladder; details: in vivo, 2 h; method in brief: as §3
Intestine = assay: Biodistribution in Sprague-Dawley rat intestine at 3.2 to 18.6 MBq, iv after 120 mins by micro PET analysis; type: ADME, organism-based; details: in vivo, 2 h; method in brief: as §3
Cerebellum = assay: Biodistribution in Sprague-Dawley rat cerebellum at 3.2 to 18.6 MBq, iv after 120 mins by micro PET analysis; details: in vivo, 2 h
[11] = Metabolic stability in Sprague-Dawley rat plasma assessed as half life by radio thin layer chromatography analysis; type: ADME, cell-free
Method in brief: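 Anesthetized male Sprague-Dawley rats (235-330 g) given radiotracer (3.2-15.1 MBq). Femoral arterial blood was sampled over 90 min and plasma gamma-counted. Plasma was diluted with acetonitrile, centrifuged and run on silica radio-TLC with cold reference, giving parent and radiometabolite fractions.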

Spleen = assay: Biodistribution in Sprague-Dawley rat spleen at 3.2 to 18.6 MBq, iv after 120 mins by micro PET analysis; type: ADME, organism-based; details: in vivo, 2 h; method in brief: as §3
Rattus norvegicus [12] = assay: Biodistribution in Sprague-Dawley rat cartilage at 3.2 to 18.6 MBq, iv after 120 mins by micro PET analysis; type: ADME, organism-based, Cartilage tissue; details: in vivo, 2 h; method in brief: as §3
[13] = Biodistribution in Sprague-Dawley rat fat at 3.2 to 18.6 MBq, iv after 120 mins by micro PET analysis; type: ADME, organism-based, Adipose tissue; details: in vivo, 2 h; method in brief: as §3
Thymus = assay: Biodistribution in Sprague-Dawley rat thymus at 3.2 to 18.6 MBq, iv after 120 mins by micro PET analysis; type: ADME, organism-based; details: in vivo, 2 h; method in brief: as §3
Pancreas = assay: Biodistribution in Sprague-Dawley rat pancreas at 3.2 to 18.6 MBq, iv after 120 mins by micro PET analysis; type: ADME, organism-based; details: in vivo, 2 h; method in brief: as §3
Bone = assay: Biodistribution in Sprague-Dawley rat bone at 3.2 to 18.6 MBq, iv after 120 mins by micro PET analysis; type: ADME, organism-based, Bone element; details: in vivo, 2 h; method in brief: as §3
[14] = Biodistribution in Sprague-Dawley rat urine at 3.2 to 18.6 MBq, iv after 120 mins by micro PET analysis; type: ADME, organism-based; details: in vivo, 2 h; method in brief: as §3
Heart = assay: Biodistribution in Sprague-Dawley rat heart at 3.2 to 18.6 MBq, iv after 120 mins by micro PET analysis; type: ADME, organism-based; details: in vivo, 2 h; method in brief: as §3
Hippocampus = assay: Biodistribution in Sprague-Dawley rat hippocampus at 3.2 to 18.6 MBq, iv after 120 mins by micro PET analysis; details: in vivo, 2 h

SMILES: CC(C(O)c1ccc(O)cc1)N1CCC(Cc2ccccc2)CC1 (configuration not stated)
inhibition [5]: 22.3%

SMILES: Cc1ccc(CC2CCN(C(=O)C(=O)Nc3ccc4c(c3)CC(=O)N4)CC2)cc1
ED50 (Mus musculus): 0.5 mg/kg

SMILES: Fc1ccc(CC2CCNCC2)cc1
Stability (Plasma [6]): Unstable
Stability [7]: Unstable

SMILES: O=C(Nc1ccc2nc(O)sc2c1)C(=O)N1CCC(Cc2ccccc2)CC1
ED50 (Mus musculus): 0.5 mg/kg

SMILES: CS(=O)(=O)Nc1ccc2nc(CN3CCC(Cc4ccccc4)CC3)[nH]c2c1
IC50 [8]: 1.4 nM
IC50 [3]: 50.3 nM

SMILES: O=C(Nc1ccc2[nH]c(=O)[nH]c2c1)C(=O)N1CCC(Cc2ccccc2)CC1
IC50 [2]: 8 nM

Continued, in another order:

Stability (Plasma [1]): Stable
IC50 [2]: 6 nM
IC50 [3]: 69.9 nM
Stability (Liver [4]): Stable
SMILES: O=C(Nc1ccc2[nH]c(=O)oc2c1)C(=O)N1CCC(Cc2ccc(F)cc2)CC1 [RADIPRODIL]

Drug uptake (Liver [9]): 1.365 % ID/g
Drug uptake (Kidney): 0.377 % ID/g
Drug uptake (Muscle tissue): 0.069 % ID/g
Drug uptake (Brain): 0.054 % ID/g
Drug uptake (Lung): 0.132 % ID/g
Drug uptake (Rattus norvegicus [10]): 0.175 % ID/g
Drug uptake (Intestine): 0.107 % ID/g
Drug uptake (Cerebellum): 0.046 % ID/g
half-life [11]: 50 min
Drug uptake (Spleen): 0.169 % ID/g
Drug uptake (Rattus norvegicus [12]): 0.776 % ID/g
Drug uptake [13]: 0.056 % ID/g
Drug uptake (Thymus): 0.057 % ID/g
Drug uptake (Pancreas): 0.08 % ID/g
Drug uptake (Bone): 0.397 % ID/g
Drug uptake [14]: 3.237 % ID/g
Drug uptake (Heart): 0.076 % ID/g
Drug uptake (Hippocampus): 0.064 % ID/g
SMILES: O=C(Nc1ccc2[nH]c(=O)oc2c1)C(=O)N1CCC(Cc2ccc([18F])cc2)CC1

inhibition [5]: 10.1%
SMILES: O=C(Nc1ccc2nc(O)oc2c1)C(=O)N1CCC(Cc2ccc(F)cc2)CC1 [RADIPRODIL]
ED50 (Mus musculus; Mus musculus, po, read-out: ED50): 7.7 mg/kg
